# CHOP inh: CHOP inhibition in unfolded protein response. AID 2732. CHO-K1 CHOP-promoter luciferase, tunicamycin-induced, 15-18 h. actives 3.8% (n = 220,000). inhibition, % at 10 µM;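 active = compounds that reduced the stress-induced luciferase reporter signal by more than about 70% of percent inhibition, limit read from the data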;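 note: 0% = tunicamycin plus vehicle and 100% = wells without tunicamycin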
# UPR XBP1 act: activators of adaptive arm of unfolded protein response (XBP1); CHO-XBP1 luciferase reporter, IRE1-XBP1 UPR activation, luminescence; percent of tunicamycin response, DMSO as zero; activation, % at 20 µM; actives 0.33% (n = 330,000); AID 463104;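 active = versus positive control, 20 µM dose yields 30% or more activation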;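 note: 100% = tunicamycin at 10 µg/mL and 0% = DMSO only wells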
#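 Signal: luciferase luminescence; Assay system: CHO-XBP1 luciferase reporter cells; Amount: one thousand reporter cells per well; Dosing: 20 µM single concentration, DMSO 1%; Benchmarks: high control tunicamycin 10 µg/mL final, low control DMSO vehicle only; Schedule: 6 h compound exposure at 37 °C, 5% CO2; Evaluation: percent activation relative to tunicamycin reference.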
# L major viab: Leishmania major promastigote growth inhibition; actives 9% (n = 200,000); inhibition, % at 10 µM; AID 1063; Leishmania major promastigotes, resazurin fluorescence viability; in the data active = inhibition above about 50%;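 note: promastigotes grown with compound for 44 hours at 28 °C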
# UPR CHOP act: apoptotic UPR (CHOP) activation; actives 0.34% (n = 330,000); AID 449763; CHO-CHOP luciferase reporter, luminescence; percent of tunicamycin response over DMSO baseline; activation, % at 10 µM;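 active = at 10 µM dose, activation of 40% or more, normalized to positive control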;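 note: 100% = tunicamycin at 10 µg/mL and 0% = DMSO alone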
#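 System: CHO-CHOP luciferase reporter cell line; amount: 500 cells/well; buffer or medium: F12 medium containing 10% fetal bovine serum; incubation: 6 h compound exposure at 37 °C after overnight seeding; measured by: luciferase luminescence after 10 min with Steady-Glo reagent; evaluation: % reporter activation, DMSO baseline versus tunicamycin full activation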
# Dynein cargo inh: dynein cargo transport inhibition; actives 0.47% (n = 220,000); z-score, hits read low; 3617.4 mouse cells, GR-EGFP nuclear translocation imaging; test concentration mostly 20 µM; stimulated with dexamethasone, 1 µM; active compounds read low;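 active = plate z-score of nuclear minus cytoplasmic receptor signal below a set negative limit, without overly bright fluorescence or cell loss, cut at about -3.5 in these data, passing the limit was not always enough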;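 note: z-score of nuclear minus cytoplasmic ring GR-EGFP intensity difference per well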
#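 Schedule: 48 h induction, then 1 h compound, then 30 min agonist, 37 °C. Buffer or medium: tetracycline-free induction medium containing charcoal-stripped FBS. Reagent: 1.0 µM final dexamethasone stimulus. Evaluation: nuclear versus cytoplasmic GR-EGFP signal, averaged per well. Signal: high-content fluorescence imaging after fixation.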
# T cruzi inh: T. cruzi replication inhibition; T. cruzi beta-gal in NIH3T3, luminescence, 90 h; actives 1.4% (n = 300,000); inhibition, % (test concentration not listed);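 active = mean inhibition across valid replicates above about 55%, limit read from the data; inconclusive = mean below that limit but half or more replicates reach it; inactive = mean below it, under half of replicates reach it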;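 note: signal also drops with host cell toxicity which is not excluded here; 0% = plate median of DMSO wells and 100% = zero luminescence signal; higher percent means less beta-gal luminescence so fewer parasites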
#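 System: NIH/3T3 fibroblasts plus reporter T. cruzi. Medium: DMEM plus 2% FBS. Probe or stimulus: 5000 reporter trypomastigotes per well. Compound: single 50 nL compound addition per well in DMSO. Incubation: co-culture of at least 90 h after 3 h attachment. Detection: GalScreen β-gal luminescence, detergent lysis, 60 min. Evaluation: parasite load inhibition, %.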
# An asterisk follows results filed as active; ? = inconclusive; . = not tested or not shown. This is one part of a sample in which hits are shown more often than they occur.
SMILES,CHOP inh,UPR XBP1 act,L major viab,UPR CHOP act,Dynein cargo inh,T cruzi inh
Cc1ccc(N=c2c([N+](=O)[O-])nn(-c3ccc4c(c3)OCCO4)n2O)cc1F,53,-3,23,-3,0.79,?
COc1ccc(CCNCc2cc(C)n(-c3ccc(OC)cc3)c2C)cc1,.,-5,.,1,.,65*
CN1CCN(c2nc(-c3ccncc3)nc3ccccc23)CC1,45,-1,100*,-2,1.2,52
Cc1sc(NC(=O)CSC2=NCCS2)nc1-c1ccccc1,73*,2,11,1,0.62,8
CCCCn1c(N)c(N(CC(C)C)C(=O)C2=NN(c3ccccc3)C(=O)CC2)c(=O)[nH]c1=O,.,-2,.,-2,.,.
COc1ccc2cc(/C=C/C(=O)N3CCN(CC(=O)N4CCCCCC4)CC3)ccc2c1,.,1,.,3,.,31
Cc1ccc(-c2cc(-c3ccccc3)c(C#N)c(N)n2)o1,95*,-1,15,2,-2.8,1
O=C(c1ccccc1)c1c[nH]c(C(=O)NNc2ccccc2)c1,13,-1,89*,3,0.042,57*
Cn1c(-c2c(N)n(CCCc3ccccc3)c3nc4ccccc4nc23)nc2ccccc21,-4,.,98*,.,-1.4,71*
O=C(NCc1cccnc1)c1cccc(NC(=O)c2ccco2)c1,11,0,77*,0,4,-5
C=CCOc1ccc(/C=N/n2nnnc2N)cc1OC,.,-1,.,2,.,-1
CSc1nnc2n(-c3ccccc3)c(=O)c3c4c(sc3n12)CCC4,5,5,-1,-1,-0.34,.
Brc1ccc(Nc2ncnc3[nH]ncc23)cc1,20,5,.,1,0.13,-11
CSc1cccc(CN2CCCC(CNC(=O)c3ccco3)C2)c1 (configuration not stated),.,-8,.,0,.,28
Cc1cccc(OCC(O)Cn2c(=N)n(CCN3CCCCC3)c3ccccc32)c1 (configuration not stated),-22,2,100*,-1,-0.71,27
CC(=O)/C(=C\N(C)C)Sc1ccc(Cl)cc1,19,-3,.,1,1.1,4
Cc1ccc(NC2=C/C(=N/S(=O)(=O)c3cccs3)c3ccccc3C2=O)cc1C,-71,.,82*,.,0.28,-44
CC(C)(C)c1ccc(-c2noc(CCC(=O)NCc3ccco3)n2)cc1,85*,-3,9,-7,1.8,-11
COc1ccc(-c2noc(CCC(=O)N3CCN(c4ccccc4Br)CC3)n2)cc1,.,1,.,1,.,.
CCCCCOc1ccc(CN2CCOCC2)cc1Cl,-33,1,86*,4,0.091,36
CN(CC(=O)Nc1cccc(C(F)(F)F)c1)C1=NS(=O)(=O)c2ccccc21,.,-3,.,0,.,.
CCOc1ccc(C(=O)N[C@H](C(=O)Nc2ccc(S(=O)(=O)Nc3nccs3)cc2)C(C)C)cc1,.,-2,.,-1,.,.
CCCCNC(=S)Nc1ccc([N+](=O)[O-])cc1,18,0,49,4,0.85,13
COc1ccc(OC)c(S(=O)(=O)Nc2cc(Cl)cc(Cl)c2)c1,54,-1,5,-1,0.91,18
CC(C)CNC(=O)Cn1nc(C(F)(F)F)c2c1CCCC2,-15,1,-6,0,0.98,-6
SMILES,CHOP inh,UPR XBP1 act,L major viab,UPR CHOP act,Dynein cargo inh,T cruzi inh
CCOc1cc(/C=N/NS(=O)(=O)c2ccccc2)ccc1OS(=O)(=O)c1ccc(C)cc1,87*,-4,13,-2,0.45,.
COc1cccc(NC(=S)N2CCCC2)c1,-11,2,76*,1,0.83,-14
CCCCCCSc1ccc(-c2nc3ccc(C)cn3c2NCc2ccccc2)cc1OC,.,-2,.,3,.,56*
Cc1cc(C)c(S(=O)(=O)c2ccccc2Cl)c(Cl)n1,-11,11,21,2,3,55*
Cc1cc(C(=O)N/N=C2\CC(=O)CC(C)(C)C2)c(C)n1-c1ccccc1,40,2,-5,-2,2.7,25
CC(C)(C)c1ccccc1OCCCCCn1ccnc1,15,0,95*,0,-0.44,61*
O=C(CSc1nnc2c(Cl)cc(Cl)cn12)N1CCN(c2ccc(F)cc2)CC1,21,-4,53*,0,1.2,-1
C/C(=N\NC(=O)c1c(Cl)cnn1C)c1ccc(NC(=O)c2ccc(Br)o2)cc1,.,4,.,2,.,12
OC(COCc1ccccc1)CN1CCN(c2ccccc2)CC1 (configuration not stated),0,-4,90*,1,3.2,2
COc1ccc(NC(=O)C(CCS(C)(=O)=O)N2C(=O)c3ccccc3C2=O)cc1 (configuration not stated),-16,2,-1,1,1.2,-34
O=C(Cc1ccc(Cl)cc1)NC1CCCCCC1,.,-2,.,5,.,3
O=C1C=C(Nc2ccc(Cl)cc2)CC(c2ccco2)C1 (configuration not stated),-6,-1,-3,1,-0.29,5
COc1ccc(CN2CC(=O)N(c3ccc(C)c(C)c3)C2=S)cc1OC,20,1,52*,0,1.2,-2
CC(C)c1ccccc1OCC(O)CN1CCN(S(=O)(=O)c2ccc([N+](=O)[O-])cc2)CC1 (configuration not stated),.,-2,.,-1,.,55*
Oc1ccc(Cl)cc1/C=C/c1ccc2cccc(O)c2n1,94*,6,89*,5,2.2,21
O=C(c1ccc(N2CCCCCC2)c([N+](=O)[O-])c1)N1CCc2ccccc21,10,0,89*,2,0.31,17
Cc1ccc([N+](=O)[O-])c(OCCN2CCNCC2)c1,2,-1,-6,-1,0.29,-8
O=C(c1ccccc1)c1ccc(OCCCN2CCCCC2)cc1,33,4,99*,-1,-0.9,21
Cc1ccc2nc(NC(=O)C3CCN(S(=O)(=O)c4cccs4)CC3)sc2c1,48,0,52*,2,0.45,45
COc1cc2cc(CCCOC(=O)CCCC(=O)O)oc(=O)c2cc1OC,.,-1,.,0,.,.
COc1ccc(/C=C/CN2CCCC(C(=O)c3ccc(OC)c(F)c3)C2)cc1 (configuration not stated),0,-1,82*,0,-0.0052,48
COc1ccccc1OCC(=O)/C=C1/N(C)c2ccccc2C1(C)C,26,-4,57*,-1,-0.21,22
Cc1ccc(Cn2nnc3c(=O)[nH]c(C4CCN(S(=O)(=O)c5ccc(F)cc5)CC4)nc32)cc1,84*,-3,-7,1,-1,-3
Cc1n[nH]c(C)c1CCNC(=O)C1CCC(=O)N(CCc2cccc(F)c2)C1 (configuration not stated),.,-4,.,0,.,-17

# Assay outcomes as filed in PubChem.
